The test system of experiment [1] is Blood. Description: Inhibition of arachidonic acid-induced platelet aggregation in human blood after 3 mins by turbidimetric assay. It counts as functional, tissue-based. To be noted: 0.05 h. In outline:
(§1)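 Washed human platelets were prepared from ACD-anticoagulated blood of healthy volunteers who had taken no drugs for two weeks. They were resuspended at 3 × 10⁸/ml in Tyrode's solution with Ca²⁺ 2 mM, glucose 11.1 mM and BSA 3.5 mg/ml. Platelets were preincubated with DMSO (0.5%) or compound at 37 °C for 3 min, stirring at 1200 rpm. Inducers were arachidonic acid, collagen, U46619 or thrombin (0.1 U/ml). Aggregation was read by light transmission. IC50 is mean ± SEM, n = 3.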

The test system of experiment [2] is Blood. Kind of experiment: Inhibition of U46619-induced platelet aggregation in human blood after 3 mins by turbidimetric assay. The format is functional, tissue-based. Particulars: 0.05 h. In outline: as §1
In experiment [3] the test system is Platelet. Description: Inhibition of arachidonic acid-induced TxB2 formation in human platelet at 0.5 uM per 3 x 10^8 platelets by immunoassay. The format is functional. In outline: (§2)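 Washed human platelets were suspended in Tyrode's solution with Ca²⁺, glucose and BSA and preincubated with DMSO or compound at 37 °C for 3 min. Arachidonic acid was then added. After 5 min the reaction was stopped with EDTA (2 mM) plus indomethacin. Samples were centrifuged for 3 min at 13,000 rpm. Supernatant TxB2 was measured by enzyme immunoassay and expressed per 3 × 10⁸ platelets. Values are mean ± SEM, n = 3.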

Experiment [4] relates to Platelet. Kind of experiment: Inhibition of arachidonic acid-induced TxB2 formation in human platelet at 1 uM per 3 x 10^8 platelets by immunoassay. It counts as functional. In outline:
as §2

Experiment [5] concerns Blood. Kind of experiment: Inhibition of thrombin-induced platelet aggregation in human blood after 3 mins by turbidimetric assay. To be noted: 0.05 h.
Experiment [6] concerns Blood. Kind of experiment: Inhibition of collagen-induced platelet aggregation in human blood after 3 mins by turbidimetric assay. To be noted: 0.05 h.
Experiment [7] relates to Platelet. Kind of experiment: Inhibition of arachidonic acid-induced TxB2 formation in human platelet at 200 uM per 3 x 10^8 platelets by immunoassay. The format is functional. In outline:
as §2

Regarding `CCCOC(=O)c1ccc(Cl)cc1NC(=O)c1ccccc1Cl`, the IC50 – broadly, the midpoint of a concentration-inhibition curve – with Blood [1] is 0.7 µM; with Blood [2] it was above 100 µM; with Blood [5], above 100 µM; with Blood [6] it was 2.3 µM. The Activity with Platelet [3] is on record as 62.56 ng; in the experiment with Platelet [4] it was 32.52 ng.
Consider `CCCOC(=O)c1ccc(Cl)cc1NC(=O)c1c(F)cccc1F`, for which the IC50 with Blood [1] was 0.5 µM; in the experiment with Blood [2] it was above 100 µM; in the experiment with Blood [5], 48.8 µM. Also, the results for the Activity with Platelet [3] and in the experiment with Platelet [4] were 45.47 ng and 7.74 ng, respectively.
The like results for `COC(=O)c1ccc(Cl)cc1NC(=O)c1c(F)cccc1F` were, in that order, 0.7 µM, above 100 µM, above 100 µM, 61.18 ng and 29.48 ng.
`CC(=O)Oc1ccccc1C(=O)O` [ASPIRIN]: the IC50 with Blood [1] is 150 µM; in the experiment on Blood [2] it was above 100 µM; in the experiment with Blood [5] it was above 100 µM; in the experiment on Blood [6] it was 153 µM. In the experiment with Platelet [7], this compound returned an Activity of 26.68 ng.
Turning to `COc1ccc2c(c1)c(CC(=O)O)c(C)n2C(=O)c1ccc(Cl)cc1` [INDOMETHACIN], the IC50 in the experiment on Blood [1] was 0.12 µM; in the experiment on Blood [2], above 100 µM; with Blood [5], above 100 µM; with Blood [6], 0.4 µM. In the experiment on Platelet [3], this compound gave an Activity of 3.09 ng.
